# Source: PubChem
# Shown are actives, neighbours in structure and some others; about 3.3% of the full set was active somewhere.
# SENP8 block-1: SENP8 (human) protease inhibition; 360,000 compounds, 0.64% hits; Q96LD8; inhibition, % at 20 µM; recombinant SENP8, Nedd8 substrate fluorescence; AID 602440; in the data active = inhibition mostly above about 40%, no sharp cut-off; inactive = mostly below about 27%
# SENP7 inh: inhibitors of human SENP7 protease; recombinant SENP7, Z-RLRGG-aminoluciferin luminescence, 40 min; Q9BQF6; AID 434973; inhibition, % at 5 µM; 330,000 compounds, 1.5% hits;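 active = inhibition above about 50% at the single test dose, limit read from the data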;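 also: plate controls were DMSO with enzyme for no effect and no enzyme buffer wells for full effect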
# Target sequence (Q9BQF6 706-1050 limits assumed): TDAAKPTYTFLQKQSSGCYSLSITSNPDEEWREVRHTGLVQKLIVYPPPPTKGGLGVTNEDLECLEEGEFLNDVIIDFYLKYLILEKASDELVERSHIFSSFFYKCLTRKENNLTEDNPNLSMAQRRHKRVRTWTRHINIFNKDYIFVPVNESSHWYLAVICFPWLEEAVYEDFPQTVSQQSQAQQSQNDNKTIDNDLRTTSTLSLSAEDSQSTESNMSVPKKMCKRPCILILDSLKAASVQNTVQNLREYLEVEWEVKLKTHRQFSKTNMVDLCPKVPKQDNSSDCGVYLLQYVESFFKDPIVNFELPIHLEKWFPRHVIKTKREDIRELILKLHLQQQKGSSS
# SENP1 inh: blocks the human SENP1 SUMO protease catalytic domain; recombinant SENP1 catalytic domain, CyPet-SUMO1-YPet FRET cleavage; inhibition, % at 10 µM; 360,000 compounds, 0.21% hits; AID 624204;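 active = inhibition at least 30% at 10 µM, raw YFP signal under a set limit, fluorescence ratio 0.5 to 1.5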;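 also: 0% = enzyme with DMSO and 100% = no enzyme wells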
#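 System: Recombinant human SENP1 catalytic domain, His6-tagged | Incubation: Enzyme reaction for 50 min at room temperature, dark | Medium: Tris pH 8 with BME, BSA, NP40 and catalase | Also added: 25 nM SUMO1 FRET substrate | Compound: 10 µM single point, 0.5% DMSO | Measured by: FRET fluorescence in CFP and YFP emission channels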
# SENP6 inh: SENP6 protease inhibition; Recombinant SENP6 catalytic domain, aminoluciferin luminescence; inhibition, % at 10 µM; 330,000 compounds, 1.8% hits;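 active = inhibition above about 50% at the single tested dose, limit read from the data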;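 also: plate controls were DMSO wells with enzyme for no effect and DMSO wells lacking enzyme for full effect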
# SENP8 block-2: SENP8 protease inhibition; Q96LD8; purified SENP8, Z-RLRGG-aminoluciferin cleavage, luminescence; inhibition, % at 10 µM; 330,000 compounds, 1.2% hits; AID 2540; in the data active = inhibition above about 50%
# CendR NRP1 mod: modulators of CendR peptide binding to human neuropilin-1; O14786; FAM-RPARPAR peptide binding to NRP-1, fluorescence polarization; inhibition, % at 25 µM; 360,000 compounds, 0.85% hits; AID 602438;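 active = inhibition or corrected inhibition above about 18%, plus a signal ratio from 0.5 to 1.5, limit read from the data, passing the limit was not always enough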
# SENP8 confirm: human SENP8 inhibition, confirmed | 6,200 compounds, 40% hits | AID 488912 | Recombinant SENP8, Z-RLRGG-aminoluciferin luminescence, 60 min | shares compounds with SENP7 inh | inhibition, % at 12.5 µM;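 active = mean inhibition across replicates above about 50%, limit read from the data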
# SENP6 conf: human SENP6 inhibition, confirmed; AID 488915; 6,200 compounds, 58% hits; recombinant SENP6, Z-RLRGG-aminoluciferin luminescence; inhibition, % at 12.5 µM; shares compounds with SENP7 inh
# SENP7 conf: human SENP7 inhibition, confirmed; recombinant SENP7, Z-RLRGG-aminoluciferin luminescence, 40 min; inhibition, % at 12.5 µM; shares compounds with SENP7 inh; AID 488917; 6,200 compounds, 69% hits
# Casp3 select: caspase-3 inhibition (SENP selectivity assay); shares compounds with SENP7 inh; AID 488918; 6,200 compounds, 60% hits; purified caspase-3, Z-DEVD-aminoluciferin luminescence, 60 min; inhibition, % at 12.5 µM;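 active = mean inhibition above about 50%, limit read from the data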;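 also: plate controls were enzyme with DMSO for no effect and wells without caspase-3 for full effect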
# Target sequence (P42574 28-227 limits assumed): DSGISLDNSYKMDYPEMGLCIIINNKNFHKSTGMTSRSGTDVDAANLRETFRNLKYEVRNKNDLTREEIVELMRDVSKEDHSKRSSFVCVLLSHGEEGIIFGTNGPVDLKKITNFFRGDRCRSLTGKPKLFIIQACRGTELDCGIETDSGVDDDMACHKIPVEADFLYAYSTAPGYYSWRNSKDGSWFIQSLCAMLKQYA
# Luc interf: counter-screen for SENP inhibitors: luminescence interference; Pre-incubated SENP8/Z-RLRGG-aminoluciferin, luciferase luminescence interference; shares compounds with SENP7 inh; inhibition, % at 12.5 µM; 6,200 compounds, 39% hits; AID 488919;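 active = mean inhibition above about 50% when retested at one dose, limit read from the data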;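 also: plate controls were DMSO wells with completed reaction for no effect and substrate without enzyme for full effect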
# An asterisk follows results filed as active; . = not tested or not shown.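 The calls were made as follows, unless noted: active = mean inhibition above about 50% in the one-dose retest (limit read from the data); inactive = the rest.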
SMILES,SENP8 block-1,SENP7 inh,SENP1 inh,SENP6 inh,SENP8 block-2,CendR NRP1 mod,SENP8 confirm,SENP6 conf,SENP7 conf,Casp3 select,Luc interf
c1ccc(-c2csc(Nc3ccc4c(c3)OCCO4)n2)cc1,-130.7,91.2*,25.4,95.5*,90.9*,7.5,94.6*,95.3*,100.7*,73.5*,84.2*
Cc1ccc(S(=O)(=O)NC(=O)C2(C)CCN2C(=O)Cc2ccc(C(C)(C)C)cc2)cc1 (configuration not stated),10.2,.,0.5,.,.,-10.3,.,.,.,.,.
CCOC(=O)[C@]12CCC=C1N(Cc1ccc(Cl)cc1Cl)C(=O)[C@H](CC(=O)NCc1ccc(C)o1)C2,14.8,.,-4.0,.,.,-14.8,.,.,.,.,.
Cc1c(C(=O)N(C)Cc2ccc(F)cc2)sc(=O)n1Cc1ccccc1C#N,1.8,.,-1.9,.,.,-0.6,.,.,.,.,.
COC(=O)c1ccc(/C=N/Nc2nc(-c3ccccc3)cs2)cc1,-221.5,6.6,-40.3,-6.1,-1.2,-1.9,.,.,.,.,.
N#C/C(=C/c1ccc(O)c(O)c1)c1nc2ccccc2[nH]1,-85.7,72.2*,-25.1,80.4*,69.8*,-209.3,82.1*,81.0*,94.5*,78.4*,14.7
N#C/C(=C\c1ccc(Sc2ccccc2)o1)c1nc2ccccc2[nH]1,-95.8,94.0*,-30.0,46.3,23.3,-7.9,62.1*,47.8,98.6*,77.7*,66.9*
Cc1c(N=Nc2c(-c3ccc([N+](=O)[O-])cc3)[nH]n(C(N)=S)c2=O)cccc1[N+](=O)[O-],28.7,.,3.6,.,.,-13.7,.,.,.,.,.
COc1cc(OC)cc(C(=O)Nc2cccc(C(C)=O)c2)c1,20.8,68.4*,1.2,64.6*,38.9,-1.0,57.5*,53.3*,81.5*,77.9*,62.8*
Cc1cc(N/C(=N/S(=O)(=O)c2ccc(F)cc2)c2ccccc2)n(-c2ccccc2)n1,2.2,5.7,1.7,-9.6,3.8,10.5,.,.,.,.,.
Cc1ccc(/C=C2/N=C(c3ccccc3)NNC2=O)cc1,35.3,-3.0,0.7,-7.5,-1.7,9.2,.,.,.,.,.
CCOC(=O)c1sc(NC(=O)c2ccc3nc[nH]c3c2)nc1C,-84.0,74.5*,-63.1,80.5*,73.5*,5.0,11.7,71.6*,36.1,26.0,5.2
COc1ccc(-c2nc3c(C)cc(Br)cn3c2Cc2ccsc2)cc1OC,-8.3,.,8.2,.,.,-10.9,.,.,.,.,.
O=c1cc(-c2ccccc2)nc2cc(-c3ccc(F)cc3)[nH]n12,-488.3,42.5,-16.0,87.0*,78.6*,-8.8,-4.1,2.2,4.4,11.7,1.6
O=c1cc(CCl)[nH]c2nc3ccccc3n12,-353.8,-4.7,-1.1,-8.4,-11.9,-9.5,.,.,.,.,.
O=C(O)c1ccc(N/N=C/c2c(F)cccc2Cl)cc1,-11.9,98.2*,-1.6,96.7*,96.2*,-0.2,99.9*,100.8*,103.8*,96.2*,98.8*
COc1cccc(Nc2nc(-c3ccc4c(c3)OCCO4)cs2)c1,-38.0,6.6,-3.9,55.0*,29.8,-3.1,22.2,31.8,68.6*,7.9,8.3
CC(=O)c1cccc(-c2ccnc3c2CC(C(=O)NCc2cccs2)O3)c1 (configuration not stated),14.2,.,-0.1,.,.,-14.5,.,.,.,.,.
Cc1ccccc1-c1cnc(C(O)c2ccc(F)cc2C)[nH]1 (configuration not stated),17.6,.,-1.2,.,.,-1.2,.,.,.,.,.
CCOc1ccc(NC(=O)c2[nH]c(C)c(C(C)=O)c2C)cc1,17.1,58.7*,-1.5,50.3*,41.4,6.3,56.7*,50.3*,81.0*,74.8*,62.1*
O=C(Nc1ccc(N2CCCCC2)cc1)c1ccccn1,1.2,100.3*,1.2,101.0*,94.6*,-4.6,95.0*,98.4*,102.8*,97.7*,75.6*
CC1(C(=O)NCc2cccnc2)CCN1C(=O)c1cccc(F)c1 (configuration not stated),15.5,.,-0.7,.,.,-5.8,.,.,.,.,.
C/C(=N\OCC(=O)Nc1nc2ccccc2s1)c1ccccc1,9.2,13.2,0.5,45.3,26.1,14.6,.,.,.,.,.
COc1ccccc1CNc1nc(NCCN2CCNC2=O)c2sccc2n1,-10.9,.,2.2,.,.,1.5,.,.,.,.,.
Cc1cc(C(=O)Nc2ccc3c(c2)OCO3)cs1,2.6,73.0*,0.4,64.5*,49.7,3.9,70.4*,71.8*,92.9*,86.4*,74.7*
SMILES,SENP8 block-1,SENP7 inh,SENP1 inh,SENP6 inh,SENP8 block-2,CendR NRP1 mod,SENP8 confirm,SENP6 conf,SENP7 conf,Casp3 select,Luc interf
O=C(COC(=O)c1cccnc1Cl)c1ccc(Cl)cc1Cl,7.3,67.0*,0.4,84.7*,-3.2,0.1,45.4,36.5,88.5*,77.7*,74.2*
COC(=O)[C@@]12C[C@@H](CC(=O)NCc3cccc4ccccc34)C(=O)N(Cc3ccco3)C1=CCC(C)(C)C2,18.9,.,1.4,.,.,3.8,.,.,.,.,.
COc1ccc(-c2csc(N3CCSCC3)n2)cc1,10.6,-1.9,1.7,-30.1,-4.4,-4.2,.,.,.,.,.
CC(=O)Nc1cccc(OCC(=O)Nc2sccc2C(N)=O)c1,4.0,67.5*,-5.9,68.1*,48.2,-6.8,40.2,48.4,86.3*,73.1*,28.4
Cc1ccc(NC(=O)COC(=O)C2(CC(=O)NC(C)C)CCCC2)cc1C,5.9,6.1,-0.3,-0.1,-2.8,-14.9,.,.,.,.,.
O=c1c2ccccc2oc2ccc(-c3ccc4[nH]ccc4c3)cc12,-81.3,47.6,-1.1,53.4*,43.8,-13.2,16.7,36.5,57.1*,18.2,16.8
CC(=O)NC(=S)Nc1ccc(-c2nc3ccc(C)cc3s2)cc1,-289.7,11.8,-47.0,3.4,-10.4,-7.1,.,.,.,.,.
Cc1cccc(/C(N)=N/OC(=O)c2ccco2)c1,19.1,90.8*,3.1,91.6*,84.3*,3.3,91.1*,92.3*,100.6*,94.1*,85.5*
Cc1ccc(CSc2nnc(SCC(=O)N/N=C/c3c(C)nn(-c4ccccc4)c3C)s2)cc1,15.6,55.4*,3.5,75.1*,41.4,11.5,12.0,26.0,39.1,11.6,6.4
O=C(Nc1ccc2c(c1)OCO2)c1cccc(Cl)c1,9.6,92.2*,0.8,92.1*,81.1*,3.8,-5.6,86.6*,98.5*,89.6*,74.0*
CC(C)CNC(=O)C1(C)CCCN1C(=O)c1c(Cl)cccc1Cl (configuration not stated),14.2,.,-1.7,.,.,-0.7,.,.,.,.,.
